# Laboratory results as given in PMC8456861 (Transplant International, 2021).
# Entries after “also recorded” stand apart in the source; their conditions may differ. Where two headings read alike, the source gives them in different places.
# B1: sarilumab: anti‐IL‐6R antibody (antibody, chains of the INN, looked up, V domains shown)
# VH: EVQLVESGGGLVQPGRSLRLSCAASRFTFDDYAMHWVRQAPGKGLEWVSGISWNSGRIGYADSVKGRFTISRDNAENSLFLQMNGLRAEDTALYYCAKGRDSFDIWGQGTMVTVSS
# VL: DIQMTQSPSSVSASVGDRVTITCRASQGISSWLAWYQQKPGKAPKLLIYGASSLESGVPSRFSGSGSGTDFTLTISSLQPEDFASYYCQQANSFPYTFGQGTKLEIK
# B2: clazakizumab: monoclonal anti‐IL‐6 antibody (Vitaeris Inc.), 25 mg subcutaneously at 4‐weekly intervals (antibody, chains of the INN, looked up, V domains shown)
# VH: EVQLVESGGGLVQPGGSLRLSCAASGFSLSNYYVTWVRQAPGKGLEWVGIIYGSDETAYATSAIGRFTISRDNSKNTLYLQMNSLRAEDTAVYYCARDDSSDWDAKFNLWGQGTLVTVSS
# VL: AIQMTQSPSSLSASVGDRVTITCQASQSINNELSWYQQKPGKAPKLLIYRASTLASGVPSRFSGSGSGTDFTLTISSLQPDDFATYYCQQGYSLRNIDNAFGGGTKVEIK
# How the values were obtained:
# [1] = test system: CYP3A4/CYP3A5‐dependent metabolism; format: in vivo, patients (kidney transplant recipients with late ABMR); conditions: for C0/D ratio: week 12, median [IQR]
# CYP2C19 and CYP3A4 = experiment: Pantoprazole pharmacokinetics; format: in vivo, patients (kidney transplant recipients with late ABMR)
# Outline: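 20 mg pantoprazole given as an i.v. bolus on day 0, week 12 and week 52. At day 0 and week 12, dosing preceded study injection. EDTA blood was drawn pre-dose and 1, 2, 3, 4, 5 and 6 h after dosing, spun at 2000 g for 10 min at 4°C and stored at −80 °C. Plasma levels measured by HPLC-MS/MS. Noncompartmental Cmax, AUC0-last, AUC0-inf and T1/2 reported as median (IQR); Wilcoxon/Mann–Whitney tests.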
# CYP enzymes = conditions: critically ill patients; cited from earlier work
# [2] = earlier studies; cited from earlier work
# CYP3A4/CYP3A5 = format: in vivo, patients (kidney transplant recipients with late ABMR); conditions: human, whole blood, C0 level; for C0 at 12 week: week 12, median [IQR]
# CYP3A4 [3] = conditions: patients with rheumatoid arthritis; cited from earlier work
# CYP3A4 [4] = conditions: 19 patients with active rheumatoid arthritis; cited from earlier work
# C‐reactive protein (CRP) = experiment: High‐sensitive CRP under clazakizumab; format: in vivo, patients (kidney transplant recipients with late ABMR); conditions: clazakizumab 25 mg s.c. 4‐weekly
# Outline: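 Serum high-sensitivity CRP measured by latex particle-enhanced immunoturbidimetric assay on an automated analyser (functional sensitivity 0.03 mg/dl). Randomised double-blind design: clazakizumab 25 mg s.c. or 0.9% saline placebo every 4 weeks to week 12, then open clazakizumab 4-weekly to week 52. Data given as median (IQR).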
# Liver parameters = format: in vivo, patients (kidney transplant recipients with late ABMR); conditions: ALAT, AST, CHE
# [5] = test system: late antibody‐mediated rejection (ABMR); conditions: cited from earlier work
# [6] = Clazakizumab arm (n = 10), median (IQR)
# [7] = Placebo arm (clazakizumab in part B), median (IQR)
# [8] = Placebo arm (n = 10), median (IQR)
molecule,measurement,setting,value
CO[C@H]1C[C@@H]2CC[C@@H](C)[C@@](O)(O2)C(=O)C(=O)N2CCCC[C@H]2C(=O)O[C@H]([C@H](C)C[C@@H]2CC[C@@H](OCCO)[C@H](OC)C2)CC(=O)[C@H](C)/C=C(\C)[C@@H](O)[C@@H](OC)C(=O)[C@H](C)C[C@H](C)/C=C/C=C/C=C/1C [everolimus],decrease in C0/D ratio,"[1]; single patient, individual course over the study",approximately 50%
COc1ccnc(C[S+]([O-])c2nc3ccc(OC(F)F)cc3[nH]2)c1OC (centres unmarked) [pantoprazole],"Percent change from day 0 to week 12, AUC0‐inf",CYP2C19 and CYP3A4; [6],4.0 (−6.4‐80.3) Percent
same,"Percent change from day 0 to week 12, T1/2",CYP2C19 and CYP3A4; [6],18.4 (−0.4–23.2) Percent
same,"Percent change from day 0 to week 52, AUC0‐inf","CYP2C19 and CYP3A4; Clazakizumab arm, median (IQR)",52.3 (−5.6–64.1) Percent
same,"Percent change from day 0 to week 52, AUC0‐last","CYP2C19 and CYP3A4; Clazakizumab arm, median (IQR)",41.9 (0.4–84.5) Percent
same,"Percent change from day 0 to week 52, Cmax","CYP2C19 and CYP3A4; Clazakizumab arm, median (IQR)",22.5 (1.6‐37.8) Percent
same,"Percent change from day 0 to week 52, T1/2","CYP2C19 and CYP3A4; Clazakizumab arm, median (IQR)",8.8 (−9.7‐56.8) Percent
same,"Percent change from day 0 to week 52, AUC0‐inf",CYP2C19 and CYP3A4; [7],0.72 (−42.7–64.0) Percent
same,"Percent change from day 0 to week 52, AUC0‐last",CYP2C19 and CYP3A4; [7],13.6 (−47.2–50.5) Percent
same,"Percent change from day 0 to week 12, AUC0‐inf",CYP2C19 and CYP3A4; [8],13.8 (−17.7‐27.8) Percent
same,"Percent change from day 0 to week 12, AUC0‐last",CYP2C19 and CYP3A4; [8],15.6 (−18.7‐31.1) Percent
same,"Percent change from day 0 to week 12, Cmax",CYP2C19 and CYP3A4; [8],5.7 (−10.7‐41.3) Percent
same,"Percent change from day 0 to week 12, T1/2",CYP2C19 and CYP3A4; [8],0.2 (−14.4‐21.5) Percent
same,"Percent change from day 0 to week 12, AUC0‐inf","CYP2C19 and CYP3A4; Total (n = 20), median (IQR)",11.6 (−11.7‐31.4) Percent
same,"Percent change from day 0 to week 12, AUC0‐last","CYP2C19 and CYP3A4; Total (n = 20), median (IQR)",10.4 (−8.0‐27.8) Percent
same,"Percent change from day 0 to week 12, Cmax","CYP2C19 and CYP3A4; Total (n = 20), median (IQR)",2.1 (−12.2‐26.3) Percent
same,"Percent change from day 0 to week 12, T1/2","CYP2C19 and CYP3A4; Total (n = 20), median (IQR)",5.9 (−4.5–23.2) Percent
same,"Percent change from day 0 to week 52, AUC0‐inf","CYP2C19 and CYP3A4; Total, median (IQR)",31.9 (−22.5–64.0) Percent
same,"Percent change from day 0 to week 52, AUC0‐last","CYP2C19 and CYP3A4; Total, median (IQR)",25.3 (−15.9–51.7) Percent
same,"Percent change from day 0 to week 52, Cmax","CYP2C19 and CYP3A4; Total, median (IQR)",5.5 (−22.1‐33.6) Percent
same,Cmax,"CYP2C19 and CYP3A4; human, plasma, iv, 20 mg, Cmax, 20 mg i.v., day 0, Total (n = 20), median (IQR)",1490 ng/mL
same,half-life,"CYP2C19 and CYP3A4; human, plasma, iv, 20 mg, T1/2, 20 mg i.v., day 0, Total (n = 20), median (IQR)",1.08 h
same,"half‐life, fold longer than in this study's patients / healthy volunteers",CYP enzymes,approximately 5 fold
same,half‐life,[2],generally less than two hours
same,time to complete absorption,[2],about 12 hours
C=CC[C@@H]1/C=C(\C)C[C@H](C)C[C@H](OC)[C@H]2O[C@@](O)(C(=O)C(=O)N3CCCC[C@H]3C(=O)O[C@H](/C(C)=C/[C@@H]3CC[C@@H](O)[C@H](OC)C3)[C@H](C)[C@@H](O)CC1=O)[C@H](C)C[C@@H]2OC [tacrolimus],C0 at 12 week,CYP3A4/CYP3A5; clazakizumab arm (n = 6),7 ng/mL
same,C0 at 12 week,CYP3A4/CYP3A5; placebo arm (n = 7),6.4 ng/mL
same,concentration at 0 day,"CYP3A4/CYP3A5; baseline, Clazakizumab arm, median (IQR)",5.6 ng/mL
same,C0/D ratio,[1]; clazakizumab arm (n = 6),2.15 [1.13–4.35] ng/ml/mg
same,C0/D ratio,[1]; placebo arm (n = 7),2.0 [0.73–2.03] ng/ml/mg
tocilizumab: anti‐IL‐6R antibody,effect on CYP activity and simvastatin metabolism,CYP3A4 [3],restored diminished CYP activity and substantially enhanced the metabolism of simvastatin
B1,effect on altered simvastatin exposure,CYP3A4 [4],fully reversed
B2,impact on pantoprazole pharmacokinetics / CYP‐dependent drug metabolism,CYP2C19 and CYP3A4; IL‐6 blockade up to 52 weeks,no clinically meaningful impact; also recorded: did not enhance CYP‐dependent drug metabolism
same,effect on CRP levels,C‐reactive protein (CRP),suppressed to undetectable levels; also recorded: virtually complete reduction
same,effect on liver parameters,Liver parameters,no meaningful effect
same,effect on DSA,[5]; after 3 months,significant reduction of DSA
same,"effect on ABMR activity (microcirculation inflammation, molecular ABMR scores)",[5]; after prolonged treatment,modulation of ABMR activity
same,effect on progression of graft dysfunction,[5]; over a period of a year,significantly halted the progression of graft dysfunction
